Calls of active or inactive are those of the source. No cut-off for these calls is given here.
What was measured:
[1] = Phototoxicity against mouse S37 cells implanted in F1 mouse assessed as tumor growth inhibition at 5 mg/kg, iv preincubated for 15 mins with subsequent 150 J/cm2 irradiation measured on day 15 post irradiation relative to control; assay type: functional; conditions: S37, light or radiation study, read-out: TGI
How it was run: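 S37 sarcoma mice treated on day 7 of tumor growth with compound iv; tumors 140–160 mm3 beforehand, droperidol 0.25 mg ip as anesthetic. LED irradiation at 800 ± 21 nm, 100 mW/cm2, 150 J/cm2, given 15 or 30 min after dosing. Controls got iv 0.9% NaCl. Volume = d1×d2×d3×0.52; TGI = […]×100%.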

[2] = Phototoxicity against rat Sarcoma M1 cells implanted in rat assessed as apoptotic index at 2.5 mg/kg, ip administered as single dose on day 11 after inoculation followed by 300 J/cm2 irradiation after 2.5 to 3 hrs measured on day 12 post photodynamic therapy (reference value: 0.37 +/- 0.06%); assay type: functional
How it was run: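 Rats with M1 sarcoma implanted subcutaneously in the left thigh were randomized on day 10, 25 per group. Single ip dose of 2.5 mg/kg on day 11; laser irradiation 2.5–3 h later at 810 nm, 0.51 W/cm2, 300 J/cm2, 10 min over a 1.5 cm field. Five rats sampled per time point for H&E histology, PCNA immunohistochemistry (1:200) and tumor volume. Untreated controls; Student's test, p < 0.05.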

[3] = system: Sarcoma M1; assay: Phototoxicity against rat Sarcoma M1 cells implanted in rat assessed as coagulative tumor necrosis at 2.5 mg/kg, ip administered as single dose on day 11 post inoculation followed by 300 J/cm2 irradiation after 2.5 to 3 hrs measured on day 2 post photodynamic therapy by hematoxylin and eosin staining based assay; assay type: functional, organism-based

| SMILES | inhibition in vivo at 5 mg/kg [1] [%] | Activity [2] [%] | Activity [3] |
| --- | --- | --- | --- |
| CCCO/N=C(\C)c1c(C)c2cc3nc(c4c5[nH]c(cc6nc(cc1[nH]2)[C@H](C)[C@H]6CC)c(C)c5C(=O)N(OCCC)C4=O)[C@@H](CCC(=O)OC)[C@@H]3C | 100 |  |  |
| CCCO/N=C(\C)c1c(C)c2cc3nc(c4c5[nH]c(cc6nc(cc1[nH]2)[C@@H](C)[C@@H]6CC)c(C)c5C(=O)N(OCCC)C4=O)[C@H](CCC(=O)NCCSSCCNC(=O)CC[C@@H]1c2nc(cc4[nH]c(cc5nc(cc6[nH]c7c2C(=O)N(OCCC)C(=O)c7c6C)[C@H](CC)[C@H]5C)c(/C(C)=N/OCCC)c4C)[C@H]1C)[C@H]3C |  | 0.42 | Active |

— ChEMBL document CHEMBL4024769, “Synthesis and Investigation of Photophysical and Biological Properties of Novel S-Containing Bacteriopurpurinimides” (J Med Chem, 2017)
